Hits are enriched below; roughly 3.3% of the tested compounds scored in any of these assays.
ABCB6 inh MLPCN – blocks the human ABCB6 transporter; Q9NP58; K562-ABCB6 porphyrin accumulation, flow cytometry, 1 h; hits give low values; fluorescence ratio to DMSO, % at 10 µM; actives 0.19% (n = 360,000); AID 602162;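 active = fluorescence ratio to DMSO below 75%, the collection mean minus 3 SD; inconclusive = too few cells collected in the well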;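 also: signal is porphyrin accumulated inside mitochondria; 100% equals median channel fluorescence of DMSO control wells; lower ratio means ABCB6 inhibition with less porphyrin fluorescence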
Target sequence (Q9NP58 whole entry, looked up): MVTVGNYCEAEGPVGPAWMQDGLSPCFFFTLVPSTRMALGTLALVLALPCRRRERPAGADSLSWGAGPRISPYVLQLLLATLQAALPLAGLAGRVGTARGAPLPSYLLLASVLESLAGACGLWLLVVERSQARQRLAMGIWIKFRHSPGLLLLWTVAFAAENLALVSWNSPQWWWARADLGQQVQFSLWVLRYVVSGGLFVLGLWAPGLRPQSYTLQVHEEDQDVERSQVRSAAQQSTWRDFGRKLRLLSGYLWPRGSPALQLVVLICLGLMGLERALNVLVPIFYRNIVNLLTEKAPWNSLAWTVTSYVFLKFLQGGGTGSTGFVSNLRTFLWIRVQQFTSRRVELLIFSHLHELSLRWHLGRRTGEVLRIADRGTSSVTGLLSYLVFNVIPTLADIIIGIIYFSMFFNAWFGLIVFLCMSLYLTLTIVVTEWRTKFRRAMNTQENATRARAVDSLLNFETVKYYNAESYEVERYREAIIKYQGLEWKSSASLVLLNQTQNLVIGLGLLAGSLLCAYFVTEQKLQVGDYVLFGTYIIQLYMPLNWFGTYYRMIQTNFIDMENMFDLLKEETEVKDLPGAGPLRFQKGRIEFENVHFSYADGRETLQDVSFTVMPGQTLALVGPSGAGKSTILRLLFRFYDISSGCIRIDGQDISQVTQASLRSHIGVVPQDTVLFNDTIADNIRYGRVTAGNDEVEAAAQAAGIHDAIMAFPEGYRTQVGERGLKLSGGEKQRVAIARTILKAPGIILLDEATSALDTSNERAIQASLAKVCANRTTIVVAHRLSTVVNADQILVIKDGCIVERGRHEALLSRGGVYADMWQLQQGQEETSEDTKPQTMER
AHR activator – human AHR activation; actives 2.5% (n = 320,000); P35869; AHR-responsive luciferase reporter cells, luminescence; activation, % at 5 µM; AID 2796; in the data active = activation above about 47%;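 also: 0% = vehicle wells and 100% = reference agonist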
STAT3 act – increases IL-6 driven STAT3 reporter signal; U3A cells, IL-6 STAT3-luciferase reporter, luminescence; 100% = signal with IL-6 EC80 alone; activation (% of control), % at 5.6 µM; actives 0.91% (n = 190,000);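 active = activation above the screen-wide mean of compound activation plus 3 SD, cut at about 130% in these data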;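 also: 0% = background luminescence of wells with medium and substrate only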
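Assay system – human STAT1-deficient U3A cells with stable STAT3-luciferase reporter · Also added – IL-6 (33 ng/mL) · Schedule – compound 1 h, then IL-6 6 h at 37 °C · Technique – reporter luminescence signal · Evaluation – % activation versus median of IL-6-stimulated wells · Benchmarks – IL-6-only wells as 100% reference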
GAA850 FXN act – increases GAA850 frataxin promoter reporter activity. HEK293 lucGAA850 FXN promoter luciferase reporter, 24 h; percent of 10 µM SAHA response. activation, % at 6 µM. actives 0.56% (n = 360,000);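 active = activation above the average of all compounds screened plus 3 SD, cutoff fixed separately per campaign, cut at about 7.5% in these data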;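 also: 0% = DMSO wells and 100% = 10 µM SAHA wells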
The depositor's hits bear a star; ? = inconclusive; . = not tested or not shown.

SMILES | ABCB6 inh MLPCN | AHR activator | STAT3 act | GAA850 FXN act
COc1ccc(NC(=O)[C@@H]2[C@@H]3C(=O)N(C4CCCCC4)C(=O)[C@@H]3C3c4ccccc4C=CN32)cc1 (stereo partly drawn) | 98 | 90* | 115 | -1
Cc1ccc(C)c(S(=O)(=O)N/N=C/c2ccc(F)cc2)c1 | 98 | 74* | 104 | 0
Cc1ccc(-c2ccc(C3C(C#N)=C(N)Oc4n[nH]c(C)c43)o2)cc1 (stereo not drawn) | 99 | 5 | 136* | 3
CN(C)Cc1c(O)ccc2c(=O)c(-c3ccc(Cl)cc3)coc12 | 96 | 66* | . | 2
CNC(=S)N/N=C(\C)c1ccc2c(c1)OCO2 | 92 | 72* | 92 | 0
O=C(NC(=S)NCc1ccccc1)c1cccc(Cl)c1 | 97 | 0 | . | 3
CCc1cc2c(=O)c(-c3nc(C)cs3)coc2cc1O | 102 | 60* | . | 4
Fc1ccc2[nH]c3c(N4CCc5ccccc5C4)ncnc3c2c1 | 102 | -3 | . | 0
O=C(NCCCn1ccnc1)c1cc2ccccc2oc1=O | 96 | 24 | 103 | 1
Nc1c(-c2n[nH]c(=S)n2-c2ccc(Cl)cc2Cl)cnn1-c1ccccc1 | 100 | 4 | . | 2
O=C(Nc1ccc2c(c1)OCCO2)c1cc2sccc2n1Cc1ccc(F)cc1 | 90 | 64* | 93 | -2
CCOc1cc(C(=O)N=c2sccn2C)cc(Br)c1OC | 100 | 55* | . | -1
Cc1cccc(C(=O)Nc2ccc(C(=O)/C=C/c3cccnc3)cc2)c1 | 95 | 3 | 110 | 15*
CCn1c2ccccc2c2cc(NC(=O)c3cc(C)on3)ccc21 | 102 | 53* | 99 | 0
CC1Oc2ccccc2OC1(O)c1ccc2ccccc2n1 (stereo not drawn) | 97 | 51* | 89 | 0
Nc1nccc(/C=C/c2c(F)cccc2Cl)n1 | 111 | -9 | 81 | 4
Cc1ccc(N(C(C)C(=O)N2CCCCC2)S(C)(=O)=O)cc1C (stereo not drawn) | 94 | -1 | 97 | 3
COc1ccc(Br)cc1/C=N/NC(=O)CN1CCCCC1 | 97 | 11 | . | -1
COc1ccc(-n2c(SCC(=O)NCC3CCCO3)nc3c([nH]c4ccccc43)c2=O)cc1 (stereo not drawn) | 98 | 8 | . | 2
CCOc1cccc2sc(NC(=O)CCS(=O)(=O)c3ccccc3)nc12 | 92 | 57* | . | -2
Nc1nc2nc(-c3ccccc3)cc(C(F)(F)F)c2s1 | 87 | 68* | . | 3
Nc1nccc(-c2ccc(-n3cnc4ccccc43)cc2)n1 | 92 | 48* | 133* | -5
CC1(Oc2ccc(CC#N)cc2)CCN(Cc2ccc(-n3ccnc3)cc2)C1 (stereo not drawn) | 90 | . | . | 2
c1cncc(-c2nc(N3CCOCC3)c3ccccc3n2)c1 | 97 | 78* | 107 | 1
CSc1ccc(C2c3[nH]c4ccccc4c3CCN2C(=O)c2ccnn2C)cc1 (stereo not drawn) | 102 | 37 | 150* | 0
SMILES | ABCB6 inh MLPCN | AHR activator | STAT3 act | GAA850 FXN act
COc1ccc(-c2nc(-c3ccc(Br)cc3)no2)c(OC)c1 | 98 | 95* | 105 | 3
COc1ccccc1N1C(=O)S/C(=C\c2cccs2)C1=O | 99 | 78* | . | 2
COc1ccccc1C(=O)Nc1nc(-c2cccs2)c(NC(C)=O)s1 | 95 | 72* | 98 | 1
C#CC(=O)N(c1ccc(OC)c(OC)c1)C(C(=O)NC1CCCC1)c1cccs1 (stereo not drawn) | 55* | -9 | 15 | -20
Cc1c(Br)cccc1NC(=O)c1sccc1-n1cccc1 | 102 | . | 93 | -1
O=C(Nc1ccc(N2CCOCC2)cc1)C1CCCN(S(=O)(=O)c2cccc(C(F)(F)F)c2)C1 (stereo not drawn) | 114 | 5 | 94 | 2
COc1ccc(Cc2nnc(-c3cccc(C)c3)o2)cc1OC | 103 | 49* | 88 | 1
O=[N+]([O-])c1ccc(-c2cn(-c3ccccc3)c(=S)[nH]2)cc1 | 93 | 47* | 106 | 7
COc1cccc(OC)c1C(=O)Nc1ccc2c(c1)Cc1ccccc1-2 | 91 | 75* | 93 | 2
C=CCN=c1scc(-c2ccc(F)cc2)n1/N=C/c1ccccn1 | 99 | 48* | 100 | 0
O=c1cc(/C=C/c2c(F)cccc2Cl)[nH]c2ccccc12 | 88 | 61* | 109 | 4
CCCSc1nnc2nc3c(nn12)c1ccccc1n3C | 99 | 50* | 99 | 1
c1ccc2c(c1)ncn2-c1ccc(-c2ccnc(-c3ccncc3)n2)cc1 | 111 | 44 | 104 | 0
O=C(NC(=S)Nc1nc2c(s1)CSc1ccccc1-2)c1ccccc1 | 102 | 69* | 167* | 1
Cc1ccc(C(=O)Nn2cnc3scc(-c4cccs4)c3c2=O)c(O)c1 | 104 | 60* | 108 | -1
CCNC(=O)C1(C)CCN(Cc2ccccc2-c2ccccc2)C1 (stereo not drawn) | 102 | . | . | -1
CCOC(=O)/C(=C/c1c[nH]c2ccccc12)NC(C)=O | 97 | 12 | 106 | -2
CCOC(=O)c1c(C)[nH]c(C)c1S(=O)(=O)N(C)CC(=O)Nc1ccccc1 | 103 | 9 | . | 1
Cc1ccccc1Cn1cc(NS(=O)(=O)c2cn(C)nc2C)cn1 | 100 | 0 | . | 0
CCCC1=[N+](CC(=O)c2ccccc2)CCn2c(C)ccc21 | 100 | 49* | 116 | -1
CCN(CC)C(=O)N1c2ccccc2CC(N(CC)CC)c2ccccc21 (stereo not drawn) | 105 | 1 | 104 | -1
CCOC(=O)CCCSc1nc(-c2ccc3c(c2)OCO3)cc(C(F)(F)F)c1C#N | 98 | 2 | 104 | 0
COc1ccc(-c2oc3ccc(N4CCOCC4)cc3c2C#CCO)cc1 | 95 | 41 | . | -5
Cc1c(/C=N/NC(=O)CNc2ccccc2)c2ccccn2c1C(=O)c1ccccc1 | 101 | 53* | 106 | -3
CCOC(=O)C(C(=O)OCC)C(c1ccccc1)N1CCN(c2ccccc2)CC1 (stereo not drawn) | 99 | . | . | -2
SMILES | ABCB6 inh MLPCN | AHR activator | STAT3 act | GAA850 FXN act
CCc1n[nH]c(=S)n1/N=C/c1cc(Br)c(OC)cc1OC | 96 | 76* | 106 | 3
COc1ccc(CC(=O)Nc2ccc(S(=O)(=O)N3CCCC3)cc2)c(OC)c1 | 96 | 0 | . | 0
O=C1NC(=O)/C(=C\c2ccccc2OCc2ccc([N+](=O)[O-])cc2)N1 | 99 | 72* | 103 | 2
CCc1ccc(NC(=S)NNC(=O)c2ccccc2OC(F)F)cc1 | . | 49* | 101 | .
Cc1cc(=O)oc2cc(OCC(O)Cn3ccnc3)ccc12 (stereo not drawn) | 98 | 52* | . | -2
Fc1cccc(CSc2ccc(-c3ccc4c(c3)OCO4)nn2)c1 | 104 | 9 | 94 | 0
S=C(N/N=C/c1ccc2c(c1)OCO2)NC1CC2CCC1C2 (stereo not drawn) | 95 | 68* | . | 5
Cc1[nH]c2ccccc2c1/C=N/Nc1nc2ccccc2[nH]1 | 98 | 143* | . | 4
CCN(CC)C(=O)C1=C(C)N(CCC2=CCCCC2)C(=O)C(CC(=O)NCc2cccs2)C1 (stereo not drawn) | 97 | . | . | -1
Cc1cccc(CSc2nnc3c(n2)[nH]c2ccccc23)c1 | 97 | 36 | . | 1
Cc1cccnc1NC(=O)c1sc2ccccc2c1Cl | 100 | 69* | . | 6
CCC1CN(C(=O)NCc2ccccc2)c2ccccc2O1 (stereo not drawn) | 99 | . | . | 2
CCC(c1nnnn1Cc1ccc(F)cc1)N(CCCO)Cc1cc2cc3c(cc2[nH]c1=O)OCO3 (stereo not drawn) | 100 | 73* | 106 | -2
CC1=NN(C(N)=S)C(=O)C1N=Nc1ccc(F)cc1 (stereo not drawn) | 98 | . | . | 2

Screening results from PubChem.
